Measurements published in ChEMBL document CHEMBL1641413, “Identification of 3-sulfonylindazole derivatives as potent and selective 5-HT(6) antagonists” (Bioorg Med Chem, 2011).
Activity calls are given as the source filed them. No cut-off for these calls is given here.

Columns and labels:
[1] = molecular target: 5-hydroxytryptamine receptor 7 (Homo sapiens, UniProt P34969); experiment: Binding affinity to 5-HT7 receptor
[2] = Half life in rat microsomes; type: ADME, Microsome
[3] = molecular target: T1, 5-hydroxytryptamine receptor 6 (Homo sapiens, UniProt P50406); experiment: Antagonist activity at cloned human 5-HT6 receptor expressed in human HeLa cells assessed as inhibition of 5HT-induced cyclic AMP formation; type: functional, cell-based
T1 sequence (P50406 whole entry): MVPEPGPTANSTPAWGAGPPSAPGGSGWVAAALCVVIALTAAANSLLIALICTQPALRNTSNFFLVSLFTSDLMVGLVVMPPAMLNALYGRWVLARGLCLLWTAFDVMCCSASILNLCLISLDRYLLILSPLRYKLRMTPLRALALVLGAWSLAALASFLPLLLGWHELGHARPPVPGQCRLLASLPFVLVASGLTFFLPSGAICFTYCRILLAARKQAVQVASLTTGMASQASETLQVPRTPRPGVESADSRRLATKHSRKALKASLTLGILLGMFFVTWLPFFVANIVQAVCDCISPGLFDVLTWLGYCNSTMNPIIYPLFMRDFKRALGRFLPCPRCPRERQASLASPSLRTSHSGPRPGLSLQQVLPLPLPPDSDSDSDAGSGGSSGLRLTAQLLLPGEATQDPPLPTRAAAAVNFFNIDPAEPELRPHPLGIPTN

[4] = Solubility of the compound in water; type: physicochemical
[5] = molecular target: T2, 5-hydroxytryptamine receptor 2B (Homo sapiens, UniProt P41595); experiment: Agonist activity at 5-HT2B receptor at 0.1 nM to 10 uM by FLIPR assay; type: functional
T2 sequence (P41595 whole entry): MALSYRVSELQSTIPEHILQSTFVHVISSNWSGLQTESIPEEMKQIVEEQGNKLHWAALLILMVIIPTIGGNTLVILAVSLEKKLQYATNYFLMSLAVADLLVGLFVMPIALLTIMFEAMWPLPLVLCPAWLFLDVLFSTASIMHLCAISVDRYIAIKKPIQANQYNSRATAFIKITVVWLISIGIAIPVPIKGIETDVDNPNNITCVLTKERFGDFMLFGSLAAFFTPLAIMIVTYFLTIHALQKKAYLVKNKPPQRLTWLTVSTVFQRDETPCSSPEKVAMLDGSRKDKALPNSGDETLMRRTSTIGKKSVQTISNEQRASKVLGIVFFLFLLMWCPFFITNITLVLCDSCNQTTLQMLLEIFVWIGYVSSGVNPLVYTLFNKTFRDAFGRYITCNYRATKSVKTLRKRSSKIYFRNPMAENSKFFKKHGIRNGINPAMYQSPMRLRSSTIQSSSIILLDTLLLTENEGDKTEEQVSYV

[6] = % bound in plasma; type: ADME, cell-free; conditions: read-out: PPB
[7] = Half life in human microsomes; type: ADME, Microsome
[8] = molecular target: 5-hydroxytryptamine receptor 1D (Homo sapiens, UniProt P28221); experiment: Binding affinity to 5-HT1D receptor
Chain of 5-hydroxytryptamine receptor 1D (P28221 whole entry): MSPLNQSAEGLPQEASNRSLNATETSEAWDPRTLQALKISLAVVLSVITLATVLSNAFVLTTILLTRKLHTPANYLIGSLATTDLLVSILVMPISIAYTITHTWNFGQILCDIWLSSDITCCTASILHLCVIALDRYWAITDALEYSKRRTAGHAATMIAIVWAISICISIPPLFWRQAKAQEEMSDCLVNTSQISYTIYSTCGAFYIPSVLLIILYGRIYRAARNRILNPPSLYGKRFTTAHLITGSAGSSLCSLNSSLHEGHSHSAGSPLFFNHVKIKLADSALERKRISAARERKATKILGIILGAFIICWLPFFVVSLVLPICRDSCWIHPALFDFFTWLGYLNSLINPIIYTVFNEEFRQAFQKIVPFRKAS

[9] = molecular target: T3, 5-hydroxytryptamine receptor 2C (Homo sapiens, UniProt P28335); experiment: Binding affinity to 5-HT2C receptor
T3 sequence (P28335 whole entry): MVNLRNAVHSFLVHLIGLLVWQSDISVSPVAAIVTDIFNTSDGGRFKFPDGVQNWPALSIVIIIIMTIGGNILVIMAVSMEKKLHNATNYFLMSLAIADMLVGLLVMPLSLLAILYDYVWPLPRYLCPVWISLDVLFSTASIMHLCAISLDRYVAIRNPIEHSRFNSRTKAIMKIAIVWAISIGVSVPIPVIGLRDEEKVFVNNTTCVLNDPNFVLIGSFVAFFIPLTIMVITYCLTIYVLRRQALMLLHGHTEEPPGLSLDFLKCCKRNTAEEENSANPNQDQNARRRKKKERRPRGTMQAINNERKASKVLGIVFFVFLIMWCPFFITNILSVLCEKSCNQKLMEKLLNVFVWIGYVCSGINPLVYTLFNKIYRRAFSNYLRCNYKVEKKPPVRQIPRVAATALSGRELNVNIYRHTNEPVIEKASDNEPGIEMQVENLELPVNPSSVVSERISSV

[10] = molecular target: T4, Alpha-2A adrenergic receptor (Homo sapiens, UniProt P08913); experiment: Binding affinity to adrenergic alpha2A receptor
T4 sequence (P08913 whole entry): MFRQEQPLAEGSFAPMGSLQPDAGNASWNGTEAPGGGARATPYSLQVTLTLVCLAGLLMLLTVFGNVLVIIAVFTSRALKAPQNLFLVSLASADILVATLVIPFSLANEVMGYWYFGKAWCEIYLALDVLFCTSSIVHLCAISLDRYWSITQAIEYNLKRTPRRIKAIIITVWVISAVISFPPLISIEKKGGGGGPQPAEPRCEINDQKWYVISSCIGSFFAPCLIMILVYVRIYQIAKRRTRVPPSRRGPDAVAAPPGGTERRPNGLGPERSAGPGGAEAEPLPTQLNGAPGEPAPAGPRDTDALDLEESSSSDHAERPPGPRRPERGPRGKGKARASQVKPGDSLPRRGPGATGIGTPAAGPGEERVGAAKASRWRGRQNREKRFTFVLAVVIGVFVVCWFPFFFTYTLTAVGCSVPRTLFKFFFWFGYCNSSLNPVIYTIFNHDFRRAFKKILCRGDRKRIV

[11] = molecular target: T2, 5-hydroxytryptamine receptor 2B; experiment: Binding affinity to 5-HT2B receptor
D(2) dopamine receptor = D(2) dopamine receptor (Homo sapiens, UniProt P14416); experiment: Binding affinity to dopamine D2 receptor
Chain of D(2) dopamine receptor (P14416 whole entry): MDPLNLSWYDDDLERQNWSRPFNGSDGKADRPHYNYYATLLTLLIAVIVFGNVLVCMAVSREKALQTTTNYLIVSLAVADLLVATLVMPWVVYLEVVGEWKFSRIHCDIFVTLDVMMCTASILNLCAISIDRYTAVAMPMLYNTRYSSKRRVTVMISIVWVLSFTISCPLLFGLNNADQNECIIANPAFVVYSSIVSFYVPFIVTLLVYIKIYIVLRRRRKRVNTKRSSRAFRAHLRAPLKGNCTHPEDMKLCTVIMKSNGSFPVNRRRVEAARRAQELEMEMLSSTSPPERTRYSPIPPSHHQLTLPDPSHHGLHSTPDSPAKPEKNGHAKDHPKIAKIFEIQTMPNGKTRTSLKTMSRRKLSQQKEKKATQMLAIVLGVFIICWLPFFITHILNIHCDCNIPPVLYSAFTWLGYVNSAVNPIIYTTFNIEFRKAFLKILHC

[12] = molecular target: T5, 5-hydroxytryptamine receptor 1A (Homo sapiens, UniProt P08908); experiment: Binding affinity to 5-HT1A receptor
T5 sequence (P08908 whole entry): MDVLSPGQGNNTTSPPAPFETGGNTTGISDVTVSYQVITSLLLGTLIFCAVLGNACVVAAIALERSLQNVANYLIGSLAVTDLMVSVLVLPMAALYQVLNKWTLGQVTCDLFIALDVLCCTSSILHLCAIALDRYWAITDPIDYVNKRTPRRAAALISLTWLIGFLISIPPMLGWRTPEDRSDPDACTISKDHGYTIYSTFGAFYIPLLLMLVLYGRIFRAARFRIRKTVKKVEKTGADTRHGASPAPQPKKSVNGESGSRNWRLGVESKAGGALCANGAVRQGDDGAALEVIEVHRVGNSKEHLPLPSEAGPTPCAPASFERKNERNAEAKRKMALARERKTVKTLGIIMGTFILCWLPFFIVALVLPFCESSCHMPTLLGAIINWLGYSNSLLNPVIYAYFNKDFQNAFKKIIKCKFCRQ

[13] = molecular target: T1, 5-hydroxytryptamine receptor 6; experiment: Displacement of [3H]-LSD from cloned human 5-HT6 receptor expressed in human HeLa cells; type: cell-based
Procedure, shortened: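 Radioligand displacement of [³H]-LSD from cloned human 5-HT6 receptors stably expressed in HeLa cells; compounds tested as HCl salts; Ki values determined in triplicate.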

[14] = Binding affinity to P-glycoprotein
[15] = molecular target: 5-hydroxytryptamine receptor 1B (Homo sapiens, UniProt P28222); experiment: Binding affinity to 5-HT1B receptor
Chain of 5-hydroxytryptamine receptor 1B (P28222 whole entry): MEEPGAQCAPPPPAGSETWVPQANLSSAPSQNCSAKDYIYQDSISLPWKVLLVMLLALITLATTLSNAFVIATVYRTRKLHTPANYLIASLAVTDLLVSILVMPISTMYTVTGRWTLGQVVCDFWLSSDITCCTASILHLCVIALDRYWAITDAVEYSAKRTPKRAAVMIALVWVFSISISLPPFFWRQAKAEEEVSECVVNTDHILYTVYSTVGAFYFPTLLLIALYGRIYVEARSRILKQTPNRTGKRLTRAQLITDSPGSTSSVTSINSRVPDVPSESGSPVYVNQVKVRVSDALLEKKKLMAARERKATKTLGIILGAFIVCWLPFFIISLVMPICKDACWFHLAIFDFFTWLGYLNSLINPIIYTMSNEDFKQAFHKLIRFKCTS

Rattus norvegicus = experiment: Cognitive enhancing effect in rat assessed as inhibition of scopolamine-induced memory deficit at 10 mg/kg, po by novel object recognition test; type: functional, organism-based; set-up: dose 10 mg/kg
Procedure, shortened: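 Rats given compound orally at 10 mg/kg; scopolamine-induced memory deficit assessed in a novel object recognition assay.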

Chain of 5-hydroxytryptamine receptor 7 (P34969 whole entry): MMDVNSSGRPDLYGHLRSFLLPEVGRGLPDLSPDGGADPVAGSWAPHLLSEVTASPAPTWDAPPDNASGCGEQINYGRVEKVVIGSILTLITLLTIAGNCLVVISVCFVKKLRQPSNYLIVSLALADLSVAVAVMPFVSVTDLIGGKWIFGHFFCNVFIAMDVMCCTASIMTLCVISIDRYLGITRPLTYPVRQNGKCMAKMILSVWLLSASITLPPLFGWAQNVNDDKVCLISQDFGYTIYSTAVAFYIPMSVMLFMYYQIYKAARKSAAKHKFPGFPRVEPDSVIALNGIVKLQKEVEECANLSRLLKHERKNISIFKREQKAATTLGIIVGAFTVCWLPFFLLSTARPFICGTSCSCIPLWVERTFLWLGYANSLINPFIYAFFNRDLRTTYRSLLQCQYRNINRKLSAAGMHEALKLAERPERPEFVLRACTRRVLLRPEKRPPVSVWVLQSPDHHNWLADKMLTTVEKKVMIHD

| SMILES | Ki [1] | half-life [2] | IC50 [3] | solubility [4] | Activity [5] | fraction unbound [6] | half-life [7] | Ki [8] | Ki [9] | Ki [10] | Ki [11] | Ki (D(2) dopamine receptor) | Ki [12] | Ki [13] | Activity [14] | Ki [15] | inhibition (Rattus norvegicus) |
| --- | --- | --- | --- | --- | --- | --- | --- | --- | --- | --- | --- | --- | --- | --- | --- | --- | --- |
| Cl.O=C(Nc1ccc2[nH]nc(S(=O)(=O)c3cccc4ccccc34)c2c1)C1CCNCC1 | > 5000 nM | > 30 min | 8.2 nM | > 100 µg/mL | inactive | > 0.2 | > 30 min | 1340 nM | > 5000 nM | > 5000 nM | 33 nM | > 5000 nM | 3010 nM | 1.1 nM | inactive | > 5000 nM | Active |
| Cl.O=S(=O)(c1cccc2ccccc12)c1n[nH]c2ccc(NC3CCNCC3)cc12 | 3970 nM | > 30 min | 15 nM | > 100 µg/mL | inactive | > 0.2 | > 30 min | > 5000 nM | > 5000 nM | > 5000 nM | 675 nM | > 5000 nM | > 5000 nM | 0.7 nM | inactive | > 5000 nM | Active |
| Cl.O=S(=O)(c1cccc(Cl)c1)c1n[nH]c2ccc(NC3CCNCC3)cc12 | 3220 nM | > 30 min | 12 nM | > 100 µg/mL | inactive | > 0.2 | > 30 min | 410 nM | 2430 nM | > 5000 nM | 155 nM | > 5000 nM | 455 nM | 1 nM | inactive | 1660 nM |  |
